Measured values taken from ChEMBL document CHEMBL1157410, “7-aryl 1,5-dihydro-benzo[e][1,4]oxazepin-2-ones and analogs as non-steroidal progesterone receptor antagonists” (Bioorg Med Chem, 2008).
pIC50: −log10 of the molar value. Activity calls are given as the source filed them. The calls are words filed in the database; no cut-off is given here.

Key:
[1] = target: T1, Estrogen receptor (Homo sapiens) (UniProt P03372); test: Antagonist activity at cloned estrogen receptor-ligand binding domain expressed in african green monkey COS7 cells by GAL4 luciferase reporter assay upto 10 uM; format: cell-based; details: COS-7
T1 sequence (whole entry): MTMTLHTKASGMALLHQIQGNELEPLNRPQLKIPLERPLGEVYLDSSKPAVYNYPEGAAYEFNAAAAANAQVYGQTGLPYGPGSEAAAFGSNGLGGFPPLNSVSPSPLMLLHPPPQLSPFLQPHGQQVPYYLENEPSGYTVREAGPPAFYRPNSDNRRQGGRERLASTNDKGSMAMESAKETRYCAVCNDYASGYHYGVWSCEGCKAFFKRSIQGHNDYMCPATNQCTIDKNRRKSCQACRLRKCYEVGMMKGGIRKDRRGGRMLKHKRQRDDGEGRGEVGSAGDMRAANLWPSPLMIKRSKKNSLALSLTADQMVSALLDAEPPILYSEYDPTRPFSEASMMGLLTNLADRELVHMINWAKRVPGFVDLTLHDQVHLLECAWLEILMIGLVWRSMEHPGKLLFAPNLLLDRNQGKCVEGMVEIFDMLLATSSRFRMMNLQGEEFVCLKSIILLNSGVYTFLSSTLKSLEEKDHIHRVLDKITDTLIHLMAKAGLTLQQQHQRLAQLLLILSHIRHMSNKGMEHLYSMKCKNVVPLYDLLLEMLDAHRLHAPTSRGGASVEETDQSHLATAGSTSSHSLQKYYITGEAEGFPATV
In short: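 COS-7 cells in phenol red-free DMEM with 10% charcoal/dextran-treated FBS were transfected for 16 h with a GAL4-DBD/receptor-LBD fusion plasmid and a GAL4_UAS (5 copies, E1b TATA) luciferase reporter, 50 ng/well each. Cells were then given compound for 20 h, and luciferase activity was read from cell lysates by luminometer.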

[2] = target: T2, Mineralocorticoid receptor (Homo sapiens) (UniProt P08235); test: (§1) Antagonist activity at cloned mineralocorticoid receptor-ligand binding domain expressed in african green monkey COS7 cells by GAL4 luciferase reporter assay; format: cell-based; details: COS-7; concentration not given here
T2 sequence (whole entry): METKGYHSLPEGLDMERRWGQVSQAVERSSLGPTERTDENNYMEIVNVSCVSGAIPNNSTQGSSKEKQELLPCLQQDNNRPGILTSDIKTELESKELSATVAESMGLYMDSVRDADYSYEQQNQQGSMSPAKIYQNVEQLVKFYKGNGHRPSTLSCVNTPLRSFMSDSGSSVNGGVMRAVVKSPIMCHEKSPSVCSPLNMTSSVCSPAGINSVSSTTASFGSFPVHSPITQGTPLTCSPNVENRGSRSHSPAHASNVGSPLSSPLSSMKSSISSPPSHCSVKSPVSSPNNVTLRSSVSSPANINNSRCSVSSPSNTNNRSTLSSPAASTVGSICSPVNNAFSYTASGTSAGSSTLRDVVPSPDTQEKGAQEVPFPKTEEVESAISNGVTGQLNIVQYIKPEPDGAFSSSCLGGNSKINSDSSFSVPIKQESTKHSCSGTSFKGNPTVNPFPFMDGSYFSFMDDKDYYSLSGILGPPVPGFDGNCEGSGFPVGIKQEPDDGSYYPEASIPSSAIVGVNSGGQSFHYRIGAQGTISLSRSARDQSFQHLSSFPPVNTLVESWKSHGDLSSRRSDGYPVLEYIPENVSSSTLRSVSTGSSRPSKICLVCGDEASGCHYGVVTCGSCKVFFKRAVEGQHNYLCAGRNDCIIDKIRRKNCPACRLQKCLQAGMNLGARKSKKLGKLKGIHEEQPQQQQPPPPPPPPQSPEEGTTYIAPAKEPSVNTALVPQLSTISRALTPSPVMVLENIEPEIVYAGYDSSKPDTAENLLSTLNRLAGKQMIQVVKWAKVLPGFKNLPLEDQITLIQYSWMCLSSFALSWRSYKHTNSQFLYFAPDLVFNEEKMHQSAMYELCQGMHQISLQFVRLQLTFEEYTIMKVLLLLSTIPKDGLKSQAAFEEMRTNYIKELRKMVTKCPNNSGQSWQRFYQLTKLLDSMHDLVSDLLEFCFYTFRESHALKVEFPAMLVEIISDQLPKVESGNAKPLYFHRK
In short: (§2)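 GAL4 DNA-binding domain fused to receptor ligand-binding domain, one-hybrid format. LBD fusion and GAL4_UAS (5 copies, E1b minimal TATA) luciferase reporter plasmids, 50 ng/well each, transfected 16 h into COS-7 cells. Cells grown in phenol red-free DMEM with 10% charcoal/dextran-treated FBS. Compound exposure 20 h, then luciferase read on lysates. Mean of at least duplicate determinations.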

[3] = target: T3, Mineralocorticoid receptor (Homo sapiens, UniProt P08235); test: as §1; format: cell-based, COS-7; in short: as §2
T3 sequence (P08235 whole entry): T2 sequence (whole entry)

[4] = Selectivity for progesterone receptor over estrogen receptor
[5] = Selectivity for progesterone receptor over androgen receptor
[6] = Selectivity for progesterone receptor over glucocorticoid receptor
[7] = Selectivity for progesterone receptor over mineralocorticoid receptor
[8] = test system: Rattus norvegicus; test: Activity in ovariectomized rat assessed as inhibition of progesterone-induced decidualization at 3 mg/kg, po; format: functional; design: scale not given: the % may be the effect or the level left

| Activity [1] | inhibition [2] [%] | pIC50 [3] | Selectivity ratio [4] | Selectivity ratio [5] | Selectivity ratio [6] | Selectivity ratio [7] | SMILES | Activity [8] [%] |
| --- | --- | --- | --- | --- | --- | --- | --- | --- |
| inactive | 60 | < 5.52 | > 100 | > 100 | > 100 | > 100 | N#Cc1cc(F)cc(-c2ccc3c(c2)C(c2ccco2)(c2ccco2)OCC(=O)N3)c1 |  |
| inactive | 32 | < 5.52 | > 100 | > 100 | > 100 | > 100 | CC1(C)OCC(=O)Nc2ccc(-c3cc(F)cc(C#N)c3)cc21 | 50 |

| SMILES | Activity [1] | inhibition [2] [%] | pIC50 [3] | Selectivity ratio [4] | Selectivity ratio [5] | Selectivity ratio [6] | Selectivity ratio [7] | Activity [8] [%] |
| --- | --- | --- | --- | --- | --- | --- | --- | --- |
| CCC1(c2ccco2)OCC(=O)Nc2ccc(-c3cc(F)cc(C#N)c3)cc21 (centres undefined) | inactive | 82 | < 5.52 |  |  |  |  | 50 |
